Data reported in ChEMBL document CHEMBL1165950, “Design and synthesis of new potent anticancer pyrazoles with high FLT3 kinase inhibitory selectivity” (Bioorg Med Chem, 2010).

Experiments:
Format in all cases: functional
SF-539 = test: Cytotoxicity against human SF539 cells assessed as cell growth at 0.001 uM after 48 hrs by sulforhodamine B assay; settings: SF-539, 48 h, read-out: Activity
SW-620 = test: Cytotoxicity against human SW620 cells assessed as cell growth at 100 nM after 48 hrs by sulforhodamine B assay; settings: SW-620, 48 h, read-out: Activity
U-251 = test: Cytotoxicity against human U251 cells assessed as cell growth at 1 uM after 48 hrs by sulforhodamine B assay; settings: U-251, 48 h, read-out: Activity
MDA-MB-468 = test: Cytotoxicity against human MDA-MB-468 cells assessed as cell growth at 100 nM after 48 hrs by sulforhodamine B assay; settings: MDA-MB-468, 48 h, read-out: Activity
NCI-H23 [1] = test: Cytotoxicity against human NCI-H23 cells assessed as cell growth at 0.01 uM after 48 hrs by sulforhodamine B assay; settings: NCI-H23, 48 h, read-out: Activity
NCI-H460 = test: Cytotoxicity against human NCI-H460 cells assessed as cell growth at 0.001 uM after 48 hrs by sulforhodamine B assay; settings: NCI-H460, 48 h, read-out: Activity
BT-549 = test: Cytotoxicity against human BT549 cells assessed as cell growth at 0.01 uM after 48 hrs by sulforhodamine B assay; settings: BT-549, 48 h, read-out: Activity
Outline: (§1)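 NCI-60 five-dose screen. Cells were grown in RPMI 1640 with 5% FBS and 2 mM L-glutamine, plated at 5000–40,000 cells/well and preincubated for 24 h. Time-zero plates were TCA-fixed. DMSO-solubilized drug was added at five concentrations (10-fold or ½-log serial dilutions) for 48 h at 37 °C, 5% CO2. Cells were TCA-fixed, stained with 0.4% SRB and read at 515 nm. Percent growth used time-zero, control and test absorbances.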

SN12C = test: Cytotoxicity against human SN12C cells assessed as cell growth at 10 uM after 48 hrs by sulforhodamine B assay; settings: read-out: Activity
HT-29 [2] = test: Cytotoxicity against human HT-29 cells assessed as cell growth at 0.001 uM after 48 hrs by sulforhodamine B assay; settings: HT-29, 48 h, read-out: Activity
MDA-MB-231 = test: Cytotoxicity against human MDA-MB-231 cells assessed as cell growth at 10 uM after 48 hrs by sulforhodamine B assay; settings: MDA-MB-231, 48 h, read-out: Activity
HT-29 [3] = test: Cytotoxicity against human HT-29 cells assessed as cell growth at 10 uM after 48 hrs by sulforhodamine B assay; settings: HT-29, 48 h, read-out: Activity
SK-OV-3 = test: Cytotoxicity against human SKOV3 cells assessed as cell growth at 1 uM after 48 hrs by sulforhodamine B assay; settings: SK-OV-3, 48 h, read-out: Activity
OVCAR-3 [4] = test: Cytotoxicity against human OVCAR-3 cells assessed as cell growth at 100 nM after 48 hrs by sulforhodamine B assay; settings: OVCAR-3, 48 h, read-out: Activity
CCRF-CEM = test: Cytotoxicity against human CCRF-CEM cells assessed as cell growth at 0.001 uM after 48 hrs by sulforhodamine B assay; settings: read-out: Activity; outline: as §1
M14 = test: Cytotoxicity against human M14 cells assessed as cell growth at 0.01 uM after 48 hrs by sulforhodamine B assay; settings: M14, 48 h, read-out: Activity
PC-3 = test: Cytotoxicity against human PC3 cells assessed as cell growth at 0.001 uM after 48 hrs by sulforhodamine B assay; settings: PC-3, 48 h, read-out: Activity
MDA-MB-435 = test: Cytotoxicity against human MDA-MB-435 cells assessed as cell growth at 100 nM after 48 hrs by sulforhodamine B assay; settings: MDA-MB-435, 48 h, read-out: Activity
SK-MEL-2 = test: Cytotoxicity against human SK-MEL-2 cells assessed as cell growth at 0.01 uM after 48 hrs by sulforhodamine B assay; settings: SK-MEL-2, 48 h, read-out: Activity
SK-MEL-28 = test: Cytotoxicity against human SK-MEL-28 cells assessed as cell growth at 0.01 uM after 48 hrs by sulforhodamine B assay; settings: SK-MEL-28, 48 h, read-out: Activity
OVCAR-8 = test: Growth inhibition of human OVCAR8 cells after 48 hrs by sulforhodamine B assay; settings: OVCAR-8, 48 h; for CC50: read-out: LC50 (the source's name)
Outline: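 NCI 60-cell screen, five-dose mode. Cells grown in RPMI 1640 with 5% FBS and 2 mM L-glutamine and plated at 5000-40,000 cells/well according to doubling time. After 24 h preincubation, a Tz plate was TCA-fixed. Five concentrations (10-fold or 1/2 log dilutions) were applied for 48 h at 37 °C. SRB staining read at 515 nm. IC50 taken from [(Ti-Tz)/(C-Tz)]×100 = 50.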

OVCAR-5 = test: Cytotoxicity against human OVCAR5 cells assessed as cell growth at 10 uM; settings: read-out: Activity
Outline: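 NCI-60 screen: cells grown in RPMI 1640 with 5% FBS and 2 mM L-glutamine, plated at 5000–40,000 cells/well according to doubling time, and preincubated 24 h at 37 °C, 5% CO2. The single 10 µM dose (DMSO stock) was added, then incubated 48 h. Cells were TCA-fixed and stained with 0.4% SRB, read at 515 nm, and growth % calculated against time-zero and control plates.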

OVCAR-3 [5] = test: Cytotoxicity against human OVCAR-3 cells assessed as cell growth at 0.01 uM after 48 hrs by sulforhodamine B assay; settings: OVCAR-3, 48 h, read-out: Activity
786-0 = test: Cytotoxicity against human 786-0 cells assessed as cell growth at 0.001 uM after 48 hrs by sulforhodamine B assay; settings: 786-0, 48 h, read-out: Activity; outline: as §1
DU-145 = test: Growth inhibition of human DU145 cells after 48 hrs by sulforhodamine B assay; settings: DU-145, 48 h
Outline: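 NCI five-dose SRB assay in RPMI 1640 with 5% FBS and 2 mM L-glutamine. Cells were preincubated 24 h, then exposed 48 h at 37 °C to five concentrations (10-fold or half-log serial dilutions from DMSO stocks). TCA fixation, SRB staining, and absorbance at 515 nm followed. IC50 was taken where [(Ti−Tz)/(C−Tz)]×100 = 50, with Tz as time-zero cell density.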

NCI-H23 [6] = test: Cytotoxicity against human NCI-H23 cells assessed as cell growth at 10 uM after 48 hrs by sulforhodamine B assay; settings: NCI-H23, 48 h, read-out: Activity
IGROV-1 = test: Cytotoxicity against human IGROV1 cells assessed as cell growth at 100 nM after 48 hrs by sulforhodamine B assay; settings: IGROV-1, 48 h, read-out: Activity
[7] = Cytotoxicity against human Hs 578T cells assessed as cell growth at 1 uM after 48 hrs by sulforhodamine B assay; settings: read-out: Activity

Cc1cc(O)cc(-c2nn(CC#N)cc2-c2ccnc(-c3ccc(N(C)C)cc3)c2)c1
growth at 0.001 µM (SF-539): 97% | growth at 0.1 µM (SW-620): 83% | growth at 1 µM (U-251): 8% | growth at 0.1 µM (MDA-MB-468): 77% | growth at 0.01 µM (NCI-H23 [1]): 96% | growth at 0.001 µM (NCI-H460): 109% | growth at 0.01 µM (BT-549): 91% | growth at 10 µM (SN12C): -29% | growth at 0.001 µM (HT-29 [2]): 101% | growth at 10 µM (MDA-MB-231): -21% | growth at 10 µM (HT-29 [3]): -52% | growth at 1 µM (SK-OV-3): -11% | growth at 0.1 µM (OVCAR-3 [4]): 85% | growth at 0.001 µM (CCRF-CEM): 97% | growth at 0.01 µM (M14): 92% | growth at 0.001 µM (PC-3): 105% | growth at 0.1 µM (MDA-MB-435): 51% | growth at 0.01 µM (SK-MEL-2): 108% | growth at 0.01 µM (SK-MEL-28): 94% | GI50 (OVCAR-8): 4.2 µM | TGI (OVCAR-8): 69.4 µM | CC50 (OVCAR-8): > 100 µM | growth at 10 µM (OVCAR-5): 111% | growth at 0.01 µM (OVCAR-3 [5]): 91% | growth at 0.001 µM (786-0): 102% | GI50 (DU-145): 2.75 µM | LC50 (DU-145): 53.2 µM | TGI (DU-145): 8.57 µM | growth at 10 µM (NCI-H23 [6]): -37% | growth at 0.1 µM (IGROV-1): 87% | growth at 1 µM [7]: -15%

COc1cc(C)cc(-c2nn(CC#N)cc2-c2ccnc(-c3ccc(N(C)C)cc3)c2)c1
growth at 0.001 µM (SF-539): 102% | growth at 0.1 µM (SW-620): 14% | growth at 1 µM (U-251): -5% | growth at 0.1 µM (MDA-MB-468): -18% | growth at 0.01 µM (NCI-H23 [1]): 97% | growth at 0.001 µM (NCI-H460): 103% | growth at 0.01 µM (BT-549): 100% | growth at 10 µM (SN12C): -8% | growth at 0.001 µM (HT-29 [2]): 103% | growth at 10 µM (MDA-MB-231): 4% | growth at 10 µM (HT-29 [3]): -66% | growth at 1 µM (SK-OV-3): -24% | growth at 0.1 µM (OVCAR-3 [4]): -51% | growth at 0.001 µM (CCRF-CEM): 97% | growth at 0.01 µM (M14): 93% | growth at 0.001 µM (PC-3): 97% | growth at 0.1 µM (MDA-MB-435): -25% | growth at 0.01 µM (SK-MEL-2): 116% | growth at 0.01 µM (SK-MEL-28): 102% | GI50 (OVCAR-8): 0.522 µM | TGI (OVCAR-8): 41.6 µM | CC50 (OVCAR-8): > 100 µM | growth at 10 µM (OVCAR-5): 55.9% | growth at 0.01 µM (OVCAR-3 [5]): 95% | growth at 0.001 µM (786-0): 101% | GI50 (DU-145): 0.319 µM | LC50 (DU-145): > 100 µM | TGI (DU-145): 1.11 µM | growth at 10 µM (NCI-H23 [6]): 5% | growth at 0.1 µM (IGROV-1): 16% | growth at 1 µM [7]: -13%
